According to ChEMBL document CHEMBL4014335, “Activation of Phenyl 4-(2-Oxo-3-alkylimidazolidin-1-yl)benzenesulfonates Prodrugs by CYP1A1 as New Antimitotics Targeting Breast Cancer Cells” (J Med Chem, 2017):

Legend:
HT-1080 [1] = test: Antiproliferative activity against human HT1080 cells transfected with CYP1A1 after 72 hrs by SRB assay; assay type: functional, cell-based; conditions: HT-1080, 72 h
Summary of the method: (§1)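 SRB antiproliferative assay (modified NCI protocol). Cells seeded per well (SK-BR-3, MDA-MB-231, T47D, HT-1080, HT-1080 CYP1A1 and empty-vector: 3.0 x 10^3; MDA-MB-468: 5.0 x 10^3; MCF7: 7.5 x 10^3), preincubated 24 h. DMSO-solubilized drug added at 0.75 to 1.0 x 10^5 nM, then 72 h. Fixed with cold 10% TCA, stained with 0.1% sulforhodamine B, absorbance read at 530-565 nm. At least two experiments, triplicate cultures.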

[2] = Selectivity ratio of IC50 for ER/PR/HER2 deficient human MDA-MB-231 cells to IC50 for ER/PR deficient and HER2 expressing human SKBR3 cells; assay type: functional
Summary of the method: (§2)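 Ratio is IC50 in reference line over IC50 in sensitive line. […] Cells in DMEM with 5% calf serum at 37 °C. At least two experiments, triplicate cultures; assay accepted when relative SD < 10%.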

SK-BR-3 = test: Antiproliferative activity against ER/PR deficient and HER2 expressing human SKBR3 cells after 72 hrs by SRB assay; assay type: functional, cell-based; conditions: SK-BR-3, 72 h; summary of the method: as §1
T47D = test: Antiproliferative activity against ER/PR/HER2 expressing human T47D cells after 72 hrs by SRB assay; assay type: functional, cell-based; summary of the method: as §1
MDA-MB-231 = test: Antiproliferative activity against ER/PR/HER2 deficient human MDA-MB-231 cells after 72 hrs by SRB assay; assay type: functional, cell-based; conditions: MDA-MB-231, 72 h; summary of the method: as §1
MCF7 [3] = test: Antiproliferative activity against human MCF7 cells after 48 hrs by SRB assay; assay type: functional, cell-based; conditions: MCF7, 48 h
Summary of the method: (§3)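 SRB assay run as in the NCI screen with slight modifications. Seeding: HT-29 5.0 x 10^3, M21 3.5 x 10^3, MCF7 7.5 x 10^3 cells; cells preincubated 24 h. Drug in DMSO added at 0.75 to 1.0 x 10^5 nM for 48 h. TCA fixation, sulforhodamine B staining, absorbance 530-565 nm. At least two experiments in triplicate; runs accepted only when relative SD < 10%.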

Cytochrome P450 1A1 [4] = molecular target: T1, Cytochrome P450 1A1 (Homo sapiens, UniProt P04798); test: Inhibition of human supersomes CYP1A1-mediated 7-ethoxyresorufin conversion to fluorescent resorufin preincubated with 7-ethoxyresorufin for 5 mins followed by addition of NADPH regenerating system measured for 15 mins by EROD assay; assay type: ADME
T1 sequence (P04798 whole entry): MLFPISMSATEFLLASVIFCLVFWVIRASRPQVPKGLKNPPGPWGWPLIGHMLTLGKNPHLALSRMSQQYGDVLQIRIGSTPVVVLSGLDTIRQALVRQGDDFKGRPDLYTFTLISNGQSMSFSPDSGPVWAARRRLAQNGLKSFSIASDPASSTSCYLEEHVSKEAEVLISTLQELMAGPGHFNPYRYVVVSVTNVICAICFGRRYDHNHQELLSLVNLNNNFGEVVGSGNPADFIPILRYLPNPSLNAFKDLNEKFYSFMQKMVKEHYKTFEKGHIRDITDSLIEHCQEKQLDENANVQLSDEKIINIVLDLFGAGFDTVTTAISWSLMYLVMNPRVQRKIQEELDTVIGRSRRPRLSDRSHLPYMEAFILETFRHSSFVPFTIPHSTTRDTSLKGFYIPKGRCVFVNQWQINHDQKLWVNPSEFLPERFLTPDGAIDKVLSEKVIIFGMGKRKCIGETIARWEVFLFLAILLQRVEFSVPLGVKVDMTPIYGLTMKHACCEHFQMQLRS
Summary of the method: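 EROD assay with human CYP1A1 supersomes containing reductase, in potassium phosphate buffer. Drug final 32–31 600 nM and 7-ethoxyresorufin 94–3 000 nM, with 0.35% DMSO, preincubated 5 min at 37 °C. Reaction started with NADPH-regenerating system and 0.15 pmol CYP1A1 in 150 µL. Initial velocity taken from 1–5 min; Vmax and Km from Lineweaver-Burk plot.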

Cytochrome P450 1A1 [5] = molecular target: T1, Cytochrome P450 1A1; test: Prodrug activation assessed as time required for human supersomes CYP1A1-mediated 3,4,5-trimethoxyphenyl 4-(2-oxoimidazolidin-1-yl)benzenesulfonate formation after 4 hrs by HPLC-MS analysis; assay type: ADME; conditions: recombinant enzyme
HT-1080 [6] = test: Selectivity ratio of IC50 for HT1080 cells transfected with pCMV6-AC empty plasmid to IC50 for human HT1080 cells transfected with CYP1A1; assay type: functional
Summary of the method: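 Ratio is IC50 (HT-1080 empty vector) over IC50 (HT-1080 CYP1A1). Both lines stably transfected (pCMV6-AC plasmids) and kept under G418 selection, seeded at 3.0 x 10^3 cells. IC50s from SRB antiproliferative assay.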

MCF7 [7] = test: Antiproliferative activity against human MCF7 cells after 72 hrs by SRB assay; assay type: functional, cell-based; conditions: MCF7, 72 h; summary of the method: as §1
MDA-MB-468 = test: Antiproliferative activity against ER/PR/HER2 deficient human MDA-MB-468 cells after 72 hrs by SRB assay; assay type: functional, cell-based; conditions: MDA-MB-468, 72 h; summary of the method: as §1
[8] = Selectivity ratio of IC50 for ER/PR/HER2 deficient human MDA-MB-231 cells to IC50 for human MCF7 cells; assay type: functional; summary of the method: as §2
[9] = Selectivity ratio of IC50 for human M21 cells to IC50 for human MCF7 cells; assay type: functional; summary of the method: as §2
Cytochrome P450 1A1 [10] = molecular target: T1, Cytochrome P450 1A1; test: Prodrug activation assessed as human supersomes CYP1A1-mediated 3,4,5-trimethoxyphenyl 4-(2-oxoimidazolidin-1-yl)benzenesulfonate formation after 4 hrs by HPLC-MS analysis; assay type: ADME; conditions: recombinant enzyme
HT-1080 [11] = test: Antiproliferative activity against human HT1080 cells transfected with pCMV6-AC empty plasmid after 72 hrs by SRB assay; assay type: functional, cell-based; conditions: HT-1080, 72 h; summary of the method: as §1
[12] = Selectivity ratio of IC50 for ER/PR/HER2 deficient human MDA-MB-231 cells to IC50 for ER/PR/HER2 deficient human MDA-MB-468 cells; assay type: functional; summary of the method: as §2
M21 = test: Antiproliferative activity against human M21 cells after 48 hrs by SRB assay; assay type: functional, cell-based; conditions: M21, 48 h; summary of the method: as §3
[13] = Selectivity ratio of IC50 for human HT-29 cells to IC50 for human MCF7 cells; assay type: functional; summary of the method: as §2
Cytochrome P450 1A1 [14] = molecular target: T1, Cytochrome P450 1A1; test: Prodrug conversion assessed as human supersomes CYP1A1-mediated 3,5-dimethoxyphenyl 4-(2-oxoimidazolidin-1-yl)benzenesulfonate formation after 4 hrs by HPLC-MS analysis; assay type: ADME; conditions: recombinant enzyme
[15] = Selectivity ratio of IC50 for ER/PR/HER2 deficient human MDA-MB-231 cells to IC50 for ER/PR/HER2 expressing human T47D cells; assay type: functional; summary of the method: as §2
HT-29 = test: Antiproliferative activity against human HT-29 cells after 48 hrs by SRB assay; assay type: functional, cell-based; conditions: HT-29, 48 h; summary of the method: as §3
HT-1080 [16] = test: Antiproliferative activity against human wild type HT1080 cells after 72 hrs by SRB assay; assay type: functional, cell-based; conditions: HT-1080, 72 h; summary of the method: as §1

CCCCN1CCN(c2ccc(S(=O)(=O)Oc3cc(OC)cc(OC)c3)cc2)C1=O
IC50 (HT-1080 [1]): 0.031 µM
Ratio IC50 [2]: >1900
IC50 (SK-BR-3): 0.052 µM
IC50 (T47D): 0.24 µM
IC50 (MDA-MB-231): > 100 µM
IC50 (MCF7 [3]): 0.019 µM
Ki (Cytochrome P450 1A1 [4]; read-out: Ki): 0.49 µM
Time (Cytochrome P450 1A1 [5]): 15 min
Ratio IC50 (HT-1080 [6]): 2600
IC50 (MCF7 [7]): 0.035 µM
IC50 (MDA-MB-468): 0.16 µM
Ratio IC50 [8]: >2900
Ratio IC50 [9]: >5300
Drug metabolism (Cytochrome P450 1A1 [10]): Metabolite_Notdetected
IC50 (HT-1080 [11]): 81 µM
Ratio IC50 [12]: >630
IC50 (M21): > 100 µM
Ratio IC50 [13]: 1900
Drug metabolism (Cytochrome P450 1A1 [14]): Metabolite_Detected
Ratio IC50 [15]: >420
IC50 (HT-29): 36 µM
IC50 (HT-1080 [16]): 29 µM

COc1cc(OC)cc(OS(=O)(=O)c2ccc(N3CCNC3=O)cc2)c1
IC50 (HT-1080 [1]): 0.0023 µM
Ratio IC50 [2]: 1.8
IC50 (SK-BR-3): 0.0055 µM
IC50 (T47D): 0.0087 µM
IC50 (MDA-MB-231): 0.01 µM
Ki (Cytochrome P450 1A1 [4]): Not Active
Ratio IC50 (HT-1080 [6]): 1.8
IC50 (MCF7 [7]): 0.004 µM
IC50 (MDA-MB-468): 0.0065 µM
Ratio IC50 [8]: 2.5
IC50 (HT-1080 [11]): 0.0042 µM
Ratio IC50 [12]: 1.5
Ratio IC50 [15]: 1.1
IC50 (HT-1080 [16]): 0.0054 µM

CCCCN1CCN(c2ccc(S(=O)(=O)Oc3cc(Cl)cc(Cl)c3)cc2)C1=O
IC50 (MCF7 [3]): 0.06 µM
Ratio IC50 [9]: 970
IC50 (M21): 58 µM
Ratio IC50 [13]: >1700
IC50 (HT-29): > 100 µM

Cc1ccccc1OS(=O)(=O)c1ccc(N2CCN(C)C2=O)cc1
IC50 (MCF7 [3]): 5.6 µM
Ratio IC50 [9]: 0.5
IC50 (M21): 2.9 µM
Ratio IC50 [13]: 0.9
IC50 (HT-29): 4.8 µM

CCN1CCN(c2ccc(S(=O)(=O)Oc3ccc(OC)c(OC)c3)cc2)C1=O
IC50 (MCF7 [3]): 39.1 µM
Ratio IC50 [9]: 0.9
IC50 (M21): 35 µM
Ratio IC50 [13]: 1
IC50 (HT-29): 37 µM

CCCN1CCN(c2ccc(S(=O)(=O)Oc3cccc(F)c3)cc2)C1=O
IC50 (MCF7 [3]): 24 µM
Ratio IC50 [9]: 0.5
IC50 (M21): 12 µM
Ratio IC50 [13]: 0.8
IC50 (HT-29): 18 µM

CCCCN1CCN(c2ccc(S(=O)(=O)Oc3ccc(F)c(F)c3)cc2)C1=O
IC50 (MCF7 [3]): 0.76 µM
Ratio IC50 [9]: >130
IC50 (M21): > 100 µM
Ratio IC50 [13]: >130
IC50 (HT-29): > 100 µM

CCCN1CCN(c2ccc(S(=O)(=O)Oc3ccc(Cl)cc3)cc2)C1=O
IC50 (MCF7 [3]): 18 µM
Ratio IC50 [9]: 1.9
IC50 (M21): 34 µM
Ratio IC50 [13]: 0.8
IC50 (HT-29): 15 µM

CN1CCN(c2ccc(S(=O)(=O)Oc3cccc(Cl)c3)cc2)C1=O
IC50 (MCF7 [3]): 2.2 µM
Ratio IC50 [9]: 0.7
IC50 (M21): 1.6 µM
Ratio IC50 [13]: 0.9
IC50 (HT-29): 2.1 µM

CCN1CCN(c2ccc(S(=O)(=O)Oc3cccc(OC)c3)cc2)C1=O
IC50 (MCF7 [3]): 14 µM
Ratio IC50 [9]: 0.5
IC50 (M21): 7 µM
Ratio IC50 [13]: 1.6
IC50 (HT-29): 22 µM

CCCN1CCN(c2ccc(S(=O)(=O)Oc3ccc(OC)cc3)cc2)C1=O
IC50 (MCF7 [3]): 20 µM
Ratio IC50 [9]: 1.2
IC50 (M21): 23 µM
Ratio IC50 [13]: 0.8
IC50 (HT-29): 16 µM

CCCN1CCN(c2ccc(S(=O)(=O)Oc3cc(OC)c(OC)c(OC)c3)cc2)C1=O
IC50 (HT-1080 [1]): 0.016 µM
Ratio IC50 [2]: 1300
IC50 (SK-BR-3): 0.005 µM
IC50 (T47D): 0.049 µM
IC50 (MDA-MB-231): 6 µM
IC50 (MCF7 [3]): 0.049 µM
Ki (Cytochrome P450 1A1 [4]; read-out: Ki): 0.24 µM
Time (Cytochrome P450 1A1 [5]): 15 min
Ratio IC50 (HT-1080 [6]): 5100
IC50 (MCF7 [7]): 0.018 µM
IC50 (MDA-MB-468): 0.026 µM
Ratio IC50 [8]: 340
Ratio IC50 [9]: 80
Drug metabolism (Cytochrome P450 1A1 [10]): Metabolite_Detected
IC50 (HT-1080 [11]): 82 µM
Ratio IC50 [12]: 240
IC50 (M21): 3.9 µM
Ratio IC50 [13]: 110
Ratio IC50 [15]: 130
IC50 (HT-29): 5.6 µM
IC50 (HT-1080 [16]): 6.7 µM

CCCN1CCN(c2ccc(S(=O)(=O)Oc3ccc(F)cc3)cc2)C1=O
IC50 (MCF7 [3]): 33 µM
Ratio IC50 [9]: 0.4
IC50 (M21): 14 µM
Ratio IC50 [13]: 0.7
IC50 (HT-29): 23 µM
